Two compounds from ChEMBL document CHEMBL4382256, “Design and Synthesis of Marine Phidianidine Derivatives as Potential Immunosuppressive Agents” (J Med Chem, 2018) can be followed below.

Each structure is given as a SMILES string. pIC50: −log10 of the molar value. Active and inactive are the calls of the source. The rule behind the calls is not given here.

Data set [1] in a line: Immunosuppressive activity in BALB/c mouse CD4-positive T cells assessed as anti-CD3/CD28 stimulated CD25 expression at 3 uM by phycoerythrin staining-based flow cytometric analysis (reference value: 52.5%). It is filed as functional. The gist of the method:
(§1)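 Purified splenic CD4+ T cells stimulated with anti-CD3 (5 μg/ml) plus anti-CD28 (2 μg/ml) with or without compound at 10, 3 or 1 μM. Cells washed in PBS, stained with fixable viability dye eFluor 780 for 30 min at 4 °C, Fc-blocked with anti-CD16/CD32, stained with PE-CD25. CD25+ percentage read by flow cytometry.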
In general terms: A flow cytometer gives signals particle by particle.

For data set [2], the species on record is Mus musculus. The data set is described as follows: Immunosuppressive activity in BALB/c mouse CD4-positive T cells assessed as decrease in anti-CD3/CD28 stimulated IL-2 production at 1 to 10 uM after 24 hrs by ELISA. It is filed as functional. The essentials: (§2)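 Purified splenic CD4+ T cells (negative selection, >98% pure) stimulated with anti-CD3 (5 μg/ml) plus anti-CD28 (2 μg/ml), with or without compound at 10, 3 and 1 μM, for 24 h. Supernatant IL-2 and IFN-γ measured by mouse ELISA kits.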

Data set [3] can be described thus: Immunosuppressive activity in BALB/c mouse CD4-positive T cells assessed as anti-CD3/CD28 stimulated CD25 expression at 10 uM by phycoerythrin staining-based flow cytometric analysis (reference value: 52.5%). It is filed as functional. The gist of the method: as §1
The species named for data set [4] is Mus musculus. Description: Immunosuppressive activity in BALB/c mouse CD4-positive T cells assessed as inhibition of anti-CD3/CD28 stimulated cell proliferation at 1 to 10 uM after 48 hrs by [3H]-thymidine uptake assay. It is filed as functional. The essentials: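 CD4+ T cells isolated from BALB/c spleen by immunomagnetic negative selection (purity >98%). 4×10^5 cells/well on plate-coated anti-CD3 (5 μg/ml) plus anti-CD28 (2 μg/ml), with or without compound at 10, 3 and 1 μM, for 48 h. Proliferation read by 0.5 μCi/well [3H]thymidine pulse.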

Data set [5] is filed under the species Mus musculus. The data set is described as follows: Immunosuppressive activity in BALB/c mouse CD19-positive B cells assessed as decrease in anti-IgM/CD40 stimulated IL-6 levels at 1 to 10 uM after 24 hrs by ELISA. It is filed as functional. The essentials: (§3)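 Purified splenic CD19+ B cells (negative selection, >98% pure) stimulated with F(ab')2 anti-IgM (10 μg/ml) plus anti-CD40 (1 μg/ml), with or without compound at 10, 3 and 1 μM, 24 h. Supernatant IL-6 and IL-10 measured by mouse ELISA kits.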
Background: In an ELISA, binding on a coated surface is turned into a signal by an enzyme label.

The nature of data set [6]: Immunosuppressive activity in BALB/c mouse CD4-positive T cells assessed as anti-CD3/CD28 stimulated CD25 expression at 1 uM by phycoerythrin staining-based flow cytometric analysis (reference value: 52.5%). Format: functional. The essentials:
as §1

For data set [7], the species on record is Mus musculus. Description: Immunosuppressive activity in BALB/c mouse CD19-positive B cells assessed as inhibition of anti-IgM/CD40 stimulated cell proliferation at 1 to 10 uM after 48 hrs by [3H]-thymidine uptake assay. It is filed as functional. The essentials: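 CD19+ B cells purified from BALB/c spleen by negative selection (purity >98%). Stimulated with F(ab')2 anti-mouse IgM (10 μg/ml) plus hamster anti-mouse CD40 (1 μg/ml), with or without compound at 10, 3 and 1 μM, 48 h. Proliferation by 0.5 μCi/well [3H]thymidine pulse.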

The species entered for data set [8] is Mus musculus. The data set is described as follows: Immunosuppressive activity in BALB/c mouse CD19-positive B cells assessed as increase in anti-IgM/CD40 stimulated IL-10 levels at 1 to 10 uM after 24 hrs by ELISA. It is filed as functional. The essentials:
as §3

Data set [9] relates to Splenocyte. Description: Immunosuppressive activity in BALB/c mouse splenocytes assessed as inhibition of LPS-stimulated B-cell proliferation by measuring [3H]-thymidine uptake preincubated for 48 hrs followed by LPS stimulation and [3H]-thymidine addition for 8 hrs measured after 48 hrs by beta-scintillation counting analysis. It is filed as functional, cell-based. The essentials: (§4)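 Female BALB/c splenocytes (5×10^5 cells), triplicate, with or without compound, stimulated with Con A 5 μg/ml (T cells) or LPS (E. coli 055:B5) 10 μg/ml (B cells). Culture 48 h at 37 °C, 5% CO2. Pulsed 8 h with 0.5 μCi/well [3H]thymidine, harvested to glass fiber filters, beta scintillation counted. IC50 from log(inhibitor) vs normalized response non-linear fit.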

For data set [10], the species on record is Mus musculus. Description: Immunosuppressive activity in BALB/c mouse CD4-positive T cells assessed as decrease in anti-CD3/CD28 stimulated IFN-gamma production at 1 to 10 uM after 24 hrs by ELISA. It is filed as functional. The gist of the method: as §2
Data set [11] in a line: Cytotoxicity against BALB/c mouse splenocytes after 48 hrs by CCK-8 assay. It is filed as cell-based, Splenocyte. The essentials:
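Fresh female BALB/c splenocytes (1×10^6 cells), RBC-depleted with ammonium chloride, cultured in triplicate in RPMI 1640/10% FBS with penicillin/streptomycin at 37 °C, 5% CO2 for 48 h with or without compound (DMSO stock diluted in medium). CCK-8 added, 6-8 h further incubation, absorbance 450 nm (570 nm calibration). CC50 from log(inhibitor) vs normalized response non-linear fit.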

A short description of data set [12]: Immunosuppressive activity in BALB/c mouse CD19-positive B cells assessed as inhibition of anti-IgM/CD40 -induced decrease in IgD expression by measuring mean fluorescence intensity at 1 uM by allophycocyanin staining-based flow cytometric analysis (reference value: 5084). It is filed as functional.
A short description of data set [13]: Immunosuppressive activity in BALB/c mouse CD19-positive B cells assessed as inhibition of anti-IgM/CD40 -induced decrease in IgD expression by measuring mean fluorescence intensity at 3 uM by allophycocyanin staining-based flow cytometric analysis (reference value: 5084). It is filed as functional.
Data set [14] is described as follows: Immunosuppressive activity in BALB/c mouse CD19-positive B cells assessed as inhibition of anti-IgM/CD40 -induced decrease in IgD expression by measuring mean fluorescence intensity at 10 uM by allophycocyanin staining-based flow cytometric analysis (reference value: 5084). Format: functional.
For data set [15], the system named is Splenocyte. Description: Immunosuppressive activity in BALB/c mouse splenocytes assessed as inhibition of concanavalin A stimulated T-cell proliferation by measuring [3H]-thymidine uptake preincubated for 48 hrs followed by concanavalin A stimulation and [3H]-thymidine addition for 8 hrs measured after 48 hrs by beta-scintillation counting analysis. Format: functional, cell-based. The essentials:
as §4

On to `COc1cc(-c2nc(Cc3c[nH]c4ccccc34)no2)cc(OC)c1OC`, for which the figures for the Activity in data set [1], in data set [3] and in [6] were 48.6%, 22% and 50.3%, respectively. Further, the result in the data set listed under Mus musculus [2], in the data set filed under Mus musculus [5], in the data set listed under Mus musculus [7], in the data set listed under Mus musculus [8] and in the data set filed under Mus musculus [10] was Active. Moreover, in the data set filed under Mus musculus [4], the inhibition result is “Active”. Moreover, the pIC50 (usually the negative decadic logarithm of the IC50, by convention in mol/L) was 5.51 in the data set with Splenocyte [9] and 4.96 with Splenocyte [15]. Moreover, the CC50 (commonly the concentration that lowers cell viability or growth by half) at 48 h in [11] is over 50 µM. Further, the Flu intensity was 5640 in data set [12], 6134 in data set [13] and 6814 in data set [14].

As for `COc1cc(-c2noc(-c3ccc(N)cc3)n2)cc(OC)c1OC`, the Activity came to 38.3% in data set [1], 19% in data set [3] and 52.2% in [6]. Also, the result in the data set filed under Mus musculus [2], in the data set listed under Mus musculus [5], in the data set listed under Mus musculus [7], in the data set filed under Mus musculus [8] and in the data set filed under Mus musculus [10] was Active. In addition, in the data set listed under Mus musculus [4], the inhibition result is “Active”. Further, the pIC50 in the data set on Splenocyte [9] was 5.77; in the data set on Splenocyte [15], 6.10. Also, the CC50 at 48 h in data set [11] was over 50 µM. The values for the Flu intensity in data set [12], in data set [13] and in [14] were 5281, 6866 and 6995, respectively.
